Experiment [1] can be described thus: Inhibition of RTK/PI3K/AKT/mTOR signaling in human U87 cells assessed as up regulation of ETS variant 1 gene expression at cytotoxic IC50 measured after 48 hrs relative to control. It counts as cell-based. The settings on record: U-87MG ATCC. The method in brief:
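Cells were exposed for 48hrs at 37°C in humidified 5% CO₂ to the compound at its previously determined IC₅₀, with Cisplatin at its IC₅₀ and an untreated negative control alongside. Each condition was run in triplicate. RNA was isolated from all samples by the same protocol. Genes were called differentially expressed by DESeq2 at q-value < 0.05 and fold change > 1.5.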

In the next experiment the test system is U-87 MG. As to the kind of experiment: Induction of DNA damage in human U87 cells assessed as change in RPS27L gene expression at cytotoxic IC50 measured after 48 hrs […] relative to control. It counts as functional, U-87MG ATCC. The method in brief:
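U87 expression profiling. Cells incubated 48hrs at 37°C, 5% CO₂ with the IC₅₀ concentration, alongside a cisplatin and an untreated control, in triplicate. RNA was isolated by one common protocol and profiled. DEGs were called with DESeq2 (q < 0.05, fold change > 1.5) and expressed as fold change versus untreated.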

Regarding `CC(=O)C(=NNc1ccccc1C#N)C(C)=O`, the log2FC in experiment [1] amounted to 1.09. In the experiment with U-87 MG, the “fold change (FC)” value is 2.121.

The values above are taken from ChEMBL document CHEMBL4316593 (Eur J Med Chem, 2019).
